Tested on: U2OS
Test: Multiplex assay against U2OS
Format: toxicity, cell-based
Details: human
Outline: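 On a CQ1 microscope at 37°C and 5% CO2, live cells were imaged after compound addition. They had been stained at seeding with Hoechst33342, BioTracker Green Microtubule Cytoskeleton Dye, MitoTracker Red and Annexin V Alexa Fluor 680. CellPathfinder machine-learning gating assigned cells to Hoechst high-intensity objects or normal cells, normal cells to healthy, pyknosed or fragmented nuclei, and pyknosed cells to mitotic or apoptotic. Tubulin, mitochondrial-mass and membrane-permeability phenotypes are per cents of healthy-nucleus cells.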

[1] = 12 h, 1 µM, compound concentration 1 uM, replicate 1
[2] = 12 h, 1 µM, compound concentration 1 uM, replicate 2
[3] = 12 h, 10 µM, compound concentration 10 uM, replicate 1
[4] = 12 h, 10 µM, compound concentration 10 uM, replicate 2
[5] = 24 h, 1 µM, compound concentration 1 uM, replicate 1
[6] = 24 h, 1 µM, compound concentration 1 uM, replicate 2
[7] = 24 h, 10 µM, compound concentration 10 uM, replicate 1
[8] = 24 h, 10 µM, compound concentration 10 uM, replicate 2
[9] = 48 h, 1 µM, compound concentration 1 uM, replicate 1
[10] = 48 h, 1 µM, compound concentration 1 uM, replicate 2
[11] = 48 h, 10 µM, compound concentration 10 uM, replicate 1
[12] = 48 h, 10 µM, compound concentration 10 uM, replicate 2

## COc1cc(Nc2ncc3c(n2)-c2ccc(Cl)cc2C(c2c(F)cccc2OC)=NC3)ccc1C(=O)O [ALISERTIB]
[1]
  Population Apoptotic (%): 63%
  Population Fragmented Nuclei (%): 23%
  Population Healthy Nuclei (%): 65%
  Population Hoechst High Intensity Objects (%): 1%
  Population Membrane Permeable-Phenotype (%): 4%
  Population Mitochondria Different-Phenotype (%): 3%
  Population Mitotic Cells (%): 36%
  Population Normal (%): 98%
  Population Pyknosed Nuclei (%): 10%
  Population Tubulin-Different-Phenotype (%): 3%
[2]
  Population Apoptotic (%): 71%
  Population Fragmented Nuclei (%): 35%
  Population Healthy Nuclei (%): 55%
  Population Hoechst High Intensity Objects (%): 4%
  Population Membrane Permeable-Phenotype (%): 8%
  Population Mitochondria Different-Phenotype (%): 4%
  Population Mitotic Cells (%): 28%
  Population Normal (%): 95%
  Population Pyknosed Nuclei (%): 8%
  Population Tubulin-Different-Phenotype (%): 11%
[3]
  Population Apoptotic (%): 79%
  Population Fragmented Nuclei (%): 31%
  Population Healthy Nuclei (%): 57%
  Population Hoechst High Intensity Objects (%): 3%
  Population Membrane Permeable-Phenotype (%): 11%
  Population Mitochondria Different-Phenotype (%): 5%
  Population Mitotic Cells (%): 20%
  Population Normal (%): 96%
  Population Pyknosed Nuclei (%): 11%
  Population Tubulin-Different-Phenotype (%): 4%
[4]
  Population Apoptotic (%): 71%
  Population Fragmented Nuclei (%): 12%
  Population Healthy Nuclei (%): 82%
  Population Hoechst High Intensity Objects (%): 2%
  Population Membrane Permeable-Phenotype (%): 5%
  Population Mitochondria Different-Phenotype (%): 1%
  Population Mitotic Cells (%): 28%
  Population Normal (%): 97%
  Population Pyknosed Nuclei (%): 5%
  Population Tubulin-Different-Phenotype (%): 0%
[5]
  Population Apoptotic (%): 78%
  Population Fragmented Nuclei (%): 26%
  Population Healthy Nuclei (%): 64%
  Population Hoechst High Intensity Objects (%): 1%
  Population Membrane Permeable-Phenotype (%): 9%
  Population Mitochondria Different-Phenotype (%): 4%
  Population Mitotic Cells (%): 21%
  Population Normal (%): 98%
  Population Pyknosed Nuclei (%): 8%
  Population Tubulin-Different-Phenotype (%): 5%
[6]
  Population Apoptotic (%): 75%
  Population Fragmented Nuclei (%): 20%
  Population Healthy Nuclei (%): 63%
  Population Hoechst High Intensity Objects (%): 2%
  Population Membrane Permeable-Phenotype (%): 6%
  Population Mitochondria Different-Phenotype (%): 2%
  Population Mitotic Cells (%): 25%
  Population Normal (%): 97%
  Population Pyknosed Nuclei (%): 15%
  Population Tubulin-Different-Phenotype (%): 2%
[7]
  Population Apoptotic (%): 84%
  Population Fragmented Nuclei (%): 30%
  Population Healthy Nuclei (%): 55%
  Population Hoechst High Intensity Objects (%): 4%
  Population Membrane Permeable-Phenotype (%): 13%
  Population Mitochondria Different-Phenotype (%): 5%
  Population Mitotic Cells (%): 15%
  Population Normal (%): 95%
  Population Pyknosed Nuclei (%): 13%
  Population Tubulin-Different-Phenotype (%): 4%
[8]
  Population Apoptotic (%): 90%
  Population Fragmented Nuclei (%): 12%
  Population Healthy Nuclei (%): 77%
  Population Membrane Permeable-Phenotype (%): 9%
  Population Mitochondria Different-Phenotype (%): 4%
  Population Mitotic Cells (%): 9%
  Population Pyknosed Nuclei (%): 9%
  Population Tubulin-Different-Phenotype (%): 5%
[9]
  Population Apoptotic (%): 85%
  Population Fragmented Nuclei (%): 28%
  Population Healthy Nuclei (%): 59%
  Population Hoechst High Intensity Objects (%): 3%
  Population Membrane Permeable-Phenotype (%): 6%
  Population Mitochondria Different-Phenotype (%): 5%
  Population Mitotic Cells (%): 14%
  Population Normal (%): 96%
  Population Pyknosed Nuclei (%): 12%
  Population Tubulin-Different-Phenotype (%): 3%
[10]
  Population Apoptotic (%): 78%
  Population Fragmented Nuclei (%): 29%
  Population Healthy Nuclei (%): 53%
  Population Membrane Permeable-Phenotype (%): 11%
  Population Mitochondria Different-Phenotype (%): 6%
  Population Mitotic Cells (%): 21%
  Population Pyknosed Nuclei (%): 17%
  Population Tubulin-Different-Phenotype (%): 4%
[11]
  Population Apoptotic (%): 88%
  Population Fragmented Nuclei (%): 34%
  Population Healthy Nuclei (%): 44%
  Population Hoechst High Intensity Objects (%): 9%
  Population Membrane Permeable-Phenotype (%): 16%
  Population Mitochondria Different-Phenotype (%): 9%
  Population Mitotic Cells (%): 11%
  Population Normal (%): 90%
  Population Pyknosed Nuclei (%): 21%
  Population Tubulin-Different-Phenotype (%): 9%
[12]
  Population Fragmented Nuclei (%): 16%
  Population Healthy Nuclei (%): 70%
  Population Hoechst High Intensity Objects (%): 5%
  Population Membrane Permeable-Phenotype (%): 7%
  Population Mitochondria Different-Phenotype (%): 3%
  Population Normal (%): 94%
  Population Pyknosed Nuclei (%): 13%
  Population Tubulin-Different-Phenotype (%): 2%
